Experimental data taken from ChEMBL document CHEMBL1143300, “Synthesis and activity evaluation of benzoylurea derivatives as potential antiproliferative agents” (Bioorg Med Chem Lett, 2009).
Activity calls are given as the source filed them. No cut-off for these calls is given here.

Columns and labels:
Assay type in all cases: functional, cell-based
[1] = test system: CCRF-CEM; assay: Antiproliferative activity against human CEM cells after 72 hrs by MTT assay
How it was run: (§1)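 MTT read-out of tumour cell proliferation after 72 h of drug exposure. IC50 is the drug concentration giving 50% inhibition of proliferation. Each experiment was repeated three times under identical conditions.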

[2] = test system: CCRF-CEM; assay: Effect on necrosis-mediated morphological changes in human CEM cells assessed as destruction of cytoplasm and nucleic membrane at IC75 after 12 hrs by Giemsa staining
How it was run: (§2)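 After 12 h of drug incubation, CEM cells were spun onto slides by cytospin, air-dried, fixed with methanol and Giemsa-stained. Morphology was examined at 400× magnification.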

[3] = test system: SMMC-7721; assay: Antiproliferative activity against human SMMC7721 cells after 72 hrs by MTT assay; details: SMMC-7721, 72 h; how it was run: as §1
[4] = test system: HepG2; assay: Antiproliferative activity against human HepG2 cells after 72 hrs by MTT assay; details: HepG2, 72 h; how it was run: as §1
[5] = test system: Bel-7402; assay: Antiproliferative activity against human Bel7402 cells after 72 hrs by MTT assay; details: Bel-7402, 72 h; how it was run: as §1
[6] = test system: CCRF-CEM; assay: Effect on necrosis-mediated morphological changes in human CEM cells assessed as destruction of cytoplasm and nucleic membrane at 0.69 uM after 12 hrs by Giemsa staining; how it was run: as §2
[7] = test system: CCRF-CEM; assay: Cell cycle arrest in human CEM cells assessed as accumulation at G2/M phase at 0.69 uM after 12 hrs by flow cytometry
How it was run: (§3)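 CEM cells were left untreated or drug-exposed for 12 h at 37 °C, then collected, fixed in methanol and DNA-stained with a fluorescent dye. Cell-cycle distribution was read by flow cytometry using a conventional cell cycle protocol, with untreated cells as reference.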

[8] = test system: CCRF-CEM; assay: Cell cycle arrest in human CEM cells assessed as accumulation at G2/M phase at 3.2 uM after 12 hrs by flow cytometry; details: 0.1 uM, in the assay text read “0.1 uM” for “3.2 uM”; how it was run: as §3
[9] = test system: CCRF-CEM; assay: Cell cycle arrest in human CEM cells assessed as accumulation at G2/M phase at 0.1 uM after 12 hrs by flow cytometry; how it was run: as §3
[10] = test system: CCRF-CEM; assay: Effect on apoptosis-mediated morphological changes in human CEM cells at 3.2 uM after 12 hrs by Giemsa staining; how it was run: as §2

## O=C(CBr)Nc1cccc(C(=O)NC(=O)Nc2ccc3c(c2)OCO3)c1
[1]
  IC50: 1.5 µM

## CC(Br)C(=O)Nc1cccc(C(=O)NC(=O)Nc2ccccc2)c1 (configuration not stated)
[1]
  IC50: > 20 µM

## O=C(CBr)Nc1cccc(C(=O)NC(=O)Nc2ccccc2)c1
[1]
  IC50: 5.01 µM

## CNC(=O)NC(=O)c1cccc(NC(=O)C(C)Br)c1 (configuration not stated)
[1]
  IC50: 9.32 µM

## COc1cc(NC(=O)NC(=O)c2cccc(NC(=O)C(C)Br)c2)cc(OC)c1OC (configuration not stated)
[1]
  IC50: 1.33 µM

## O=C(CBr)Nc1cccc(C(=O)NC(=O)Nc2ccccn2)c1
[2]
  Activity: Active
[3]
  IC50: 0.93 µM
[4]
  IC50: 0.9 µM
[5]
  IC50: 1.2 µM
[1]
  IC50: 0.7 µM

## COc1cc(NC(=O)NC(=O)c2cccc(NC(=O)CBr)c2)cc(OC)c1OC
[3]
  IC50: 0.67 µM
[4]
  IC50: 0.82 µM
[6]
  Activity: Active
[5]
  IC50: 1.4 µM
[1]
  IC50: 0.33 µM
[7]
  Activity: inactive

## CNC(=O)NC(=O)c1cccc(NC(=O)C(C)Cl)c1 (configuration not stated)
[1]
  IC50: > 20 µM

## NC(=O)NC(=O)Cc1cccc(NC(=O)CCl)c1
[1]
  IC50: 12.6 µM

## NC(=O)NC(=O)/C=C/c1cccc(NC(=O)CBr)c1
[1]
  IC50: 1.38 µM

## CNC(=O)NC(=O)c1cccc(NC(=O)CBr)c1
[1]
  IC50: 3.16 µM

## CC[C@]1(O)C[C@H]2CN(CCc3c([nH]c4ccccc34)[C@@](C(=O)OC)(c3cc4c(cc3OC)N(C=O)[C@H]3[C@@](O)(C(=O)OC)[C@H](OC(C)=O)[C@]5(CC)C=CCN6CC[C@]43[C@@H]65)C2)C1 [VINCRISTINE]
[3]
  IC50: 52.2 µM
[8]
  Activity: Active
[5]
  IC50: 0.04 µM
[9]
  Activity: Active

## CC(Br)C(=O)Nc1cccc(C(=O)NC(=O)Nc2ccccn2)c1 (configuration not stated)
[1]
  IC50: 6.23 µM

## CNC(=O)NC(=O)c1cccc(NC(=O)CCl)c1
[1]
  IC50: 9.1 µM

## CC(Br)C(=O)Nc1cccc(CC(=O)NC(N)=O)c1 (configuration not stated)
[1]
  IC50: > 20 µM

## CC(Br)C(=O)Nc1cccc(C(=O)NC(N)=O)c1 (configuration not stated)
[10]
  Activity: Active
[3]
  IC50: 9.26 µM
[4]
  IC50: 1.2 µM
[5]
  IC50: 1.12 µM

## CC(Br)C(=O)Nc1cccc(C(=O)NC(=O)Nc2ccc3c(c2)OCO3)c1 (configuration not stated)
[1]
  IC50: 12.1 µM
